Results from ChEMBL document CHEMBL4396869, “Design and Synthesis of Selective Phosphodiesterase 4D (PDE4D) Allosteric Inhibitors for the Treatment of Fragile X Syndrome and Other Brain Disorders” (J Med Chem, 2019).
Activity calls are given as the source filed them. The rule behind the calls is not given here.

Columns and labels:
Homo sapiens [1] = species: Homo sapiens; experiment: Selectivity ratio of IC50 for recombinant human wild-type His6-tagged PDE4D7 UCR1 domain (S129 residues) expressed in baculovirus infected Sf9 insect cells to IC50 for recombinant human His6-tagged PDE4D7 UCR1 S129D mutant expressed in baculovirus infected Sf9 insect cells
[2] = (§1) Inhibition of recombinant human wild-type His6-tagged PDE4D7 UCR1 domain (S129 residues) expressed in baculovirus infected Sf9 insect cells using cAMP as substrate preincubated for 5 to 10 mins followed by substrate addition and measured for 10 mins by yeast myokinase/pyruvate kinase/lactate dehydrogenase-coupled fluorescence assay
Homo sapiens [3] = species: Homo sapiens; experiment: Selectivity ratio of IC50 for recombinant human His6-tagged PDE4B1 UCR1 S133D mutant expressed in baculovirus infected Sf9 insect cells to IC50 for recombinant human His6-tagged PDE4D7 UCR1 S129D mutant expressed in baculovirus infected Sf9 insect cells
[4] = target: 3',5'-cyclic-AMP phosphodiesterase 4B (Homo sapiens, UniProt Q07343, S133D); experiment: as §1, with “human” for “human wild-type”, “PDE4B1” for “PDE4D7”, “S133D mutant” for “domain (S129 residues)”
3',5'-cyclic-AMP phosphodiesterase 4B, sequence (Q07343 whole entry S133D): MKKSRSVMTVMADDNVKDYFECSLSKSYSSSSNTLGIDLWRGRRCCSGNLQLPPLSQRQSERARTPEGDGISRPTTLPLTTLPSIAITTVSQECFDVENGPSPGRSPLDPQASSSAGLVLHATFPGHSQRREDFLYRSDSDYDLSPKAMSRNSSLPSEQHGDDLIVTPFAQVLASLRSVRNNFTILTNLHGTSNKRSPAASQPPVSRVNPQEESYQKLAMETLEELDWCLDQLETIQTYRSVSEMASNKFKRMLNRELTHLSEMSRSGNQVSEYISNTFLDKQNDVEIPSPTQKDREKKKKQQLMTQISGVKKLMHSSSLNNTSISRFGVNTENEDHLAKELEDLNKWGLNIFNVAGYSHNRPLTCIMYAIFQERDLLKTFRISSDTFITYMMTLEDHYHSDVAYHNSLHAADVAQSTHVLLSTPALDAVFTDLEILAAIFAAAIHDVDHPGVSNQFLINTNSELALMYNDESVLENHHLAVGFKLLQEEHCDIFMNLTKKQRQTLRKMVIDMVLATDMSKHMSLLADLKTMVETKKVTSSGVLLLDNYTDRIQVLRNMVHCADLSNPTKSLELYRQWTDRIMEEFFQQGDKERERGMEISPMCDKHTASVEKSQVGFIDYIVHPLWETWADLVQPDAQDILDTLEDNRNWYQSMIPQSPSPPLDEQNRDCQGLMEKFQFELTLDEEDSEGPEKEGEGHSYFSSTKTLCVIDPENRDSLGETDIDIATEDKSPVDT

[5] = as §1, with “human” for “human wild-type”, “S129D mutant” for “domain (S129 residues)”
Mus musculus [6] = experiment: Memory enhancement effect in ICR mouse assessed as improvement in novel object discrimination at 0.1 mg/kg, ip […] measured for 5 mins by open field test; type: functional, organism-based
How it was run: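 Male ICR mice (25–30 g) in open field box; habituation 10 min day 1, training with two identical objects 5 min day 2, test with familiar and novel object 5 min day 3 (24 h delay). Exploration times recorded; discrimination index d2 = (b − a)/(a + b). Oral dosing in 5% DMSO, 5% Solutol in PBS; rolipram given parenterally.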

Mus musculus [7] = experiment: Induction of emesis in ICR mouse assessed as reduction in ketamine/xylazine-induced duration of anesthesia at 0.1 mg/kg, ip pretreated for 15 mins followed by ketamine/xylazine addition; type: organism-based; conditions: in vivo
How it was run: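 Male ICR mice, 25–30 g. Test agents given by oral gavage in 5% DMSO, 5% Solutol in PBS, or rolipram IP; ketamine (80 mg/kg) plus xylazine (10 mg/kg) IP given 30 min after PO or 15 min after IP dosing. Endpoint: time from loss to return of righting reflex.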

Mus musculus [8] = experiment: Memory enhancement effect in ICR mouse assessed as improvement in novel object discrimination at 3 to 30 mg/kg, po administered via gavage measured for 5 mins by open field test; type: functional, organism-based
How it was run: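 Male ICR mice (25–30 g), dosed by oral gavage in 5% DMSO, 5% Solutol in PBS. Three phases in an open field box: 10 min habituation on day 1, 5 min training with identical objects on day 2, 5 min test with familiar and novel objects on day 3 (24 h delay). Exploration times recorded; discrimination index d2 = (b − a)/(a + b).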

[9] = Stability in mouse liver microsomes assessed as parent compound remaining at 1 uM measured after 30 mins by LC-MS/MS analysis; type: ADME, Microsome; conditions: read-out: Stability
How it was run: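 Liver microsome stability run by a contract lab using standard protocols. Parent compound remaining measured after 30 min incubation.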

[10] = Protein binding in human plasma; type: ADME, cell-free
[11] = Protein binding in dog plasma; type: ADME, cell-free, Canis lupus familiaris; conditions: read-out: PPB
[12] = Protein binding in rat plasma; type: ADME, cell-free; conditions: read-out: PPB
[13] = Protein binding in mouse plasma; type: ADME, cell-free; conditions: read-out: PPB
Cytochrome P450 3A4 = Cytochrome P450 3A4 (Homo sapiens, UniProt P08684); experiment: Inhibition of CYP3A4 (unknown origin) by fluorescence-based assay; type: ADME
Cytochrome P450 3A4, sequence (P08684 whole entry): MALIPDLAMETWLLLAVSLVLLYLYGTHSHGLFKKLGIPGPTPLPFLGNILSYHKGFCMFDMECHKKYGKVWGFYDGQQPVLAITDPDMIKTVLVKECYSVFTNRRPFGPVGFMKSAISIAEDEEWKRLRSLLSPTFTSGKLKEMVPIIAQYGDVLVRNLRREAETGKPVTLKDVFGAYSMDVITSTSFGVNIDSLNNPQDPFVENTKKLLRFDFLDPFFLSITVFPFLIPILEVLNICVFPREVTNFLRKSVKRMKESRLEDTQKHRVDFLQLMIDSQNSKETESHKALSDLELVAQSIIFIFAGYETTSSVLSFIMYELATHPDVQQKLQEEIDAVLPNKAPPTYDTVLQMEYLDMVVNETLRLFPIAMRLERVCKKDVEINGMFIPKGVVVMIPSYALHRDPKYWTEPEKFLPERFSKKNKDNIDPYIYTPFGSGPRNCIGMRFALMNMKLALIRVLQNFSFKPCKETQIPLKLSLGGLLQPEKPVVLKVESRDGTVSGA
How it was run: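 CYP inhibition run with a fluorescent substrate by a contract laboratory under standard protocols; IC50 reported.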

[14] = as §1, with “human” for “human wild-type”, “S129D mutant” for “domain (S129 residues)”, “assay relative to control” for “assay”
[15] = Aqueous kinetic solubility of the compound in pH 7.4 PBS buffer at 100 uM measured after 1 hr; type: physicochemical; conditions: pH 7.4, 1 h

| SMILES | Ratio IC50 (Homo sapiens [1]) | IC50 [2] | Ratio IC50 (Homo sapiens [3]) | IC50 [4] | IC50 [5] | further results |
| --- | --- | --- | --- | --- | --- | --- |
| CCc1cc(Nc2ccc(CC(N)=O)cc2)nc(-c2cccc(Cl)c2)n1 | 56 | 146 nM | 17 | 43 nM | 2.6 nM | – |
| CCc1nc(Nc2ccc(CC(N)=O)cc2)nc(-c2cccc(Cl)c2)n1 | 41 | 203 nM | 10 | 48 nM | 5 nM | – |
| NC(=O)Cc1ccc(Nc2cc(-c3cccc(Cl)c3)nc3c2CCC3)cc1 | 40 | 1660 nM | 3 | 136 nM | 42.1 nM | – |
| NC(=O)Cc1ccc(S(=O)(=O)c2cc(-c3cccc(Cl)c3)nc3c2CCC3)cc1 | – | – | – | 3830 nM | 475 nM | – |
| CCc1cc(Cc2ccc(CCO)cc2)nc(-c2cccc(Cl)c2)n1 | – | 534 nM | – | 584 nM | 2 nM | – |
| COc1ccc(C2CNC(=O)C2)cc1OC1CCCC1 (stereo not drawn) [ROLIPRAM] | – | – | – | – | – | Activity (Mus musculus [6]): Active; Activity (Mus musculus [7]): Toxic |
| CN(c1ccc(CC(N)=O)cc1)c1cc(-c2cccc(Cl)c2)nc2c1CCC2 | – | – | – | 3290 nM | 733 nM | – |
| CNC(=O)Cc1ccc(Nc2cc(-c3cccc(Cl)c3)nc3c2CCC3)cc1 | – | 1990 nM | – | 98 nM | 133 nM | – |
| O=C(O)Cc1ccc(Nc2cc(-c3cccc(Cl)c3)nc3c2CCC3)cc1 | – | – | 1 | 1640 nM | 1160 nM | – |
| CCc1cc(Nc2ccc(CCO)cc2)nc(-c2cccc(Cl)c2)n1 | – | 149 nM | – | 57 nM | 1.1 nM | – |
| NC(=O)Cc1ccc(Cc2cc(-c3cccc(Cl)c3)nc3c2CCC3)cc1 | – | 810 nM | – | 137 nM | 8.6 nM | – |
| CCc1nc(Nc2ccc(C(=O)O)cc2)nc(-c2cccc(Cl)c2)n1 | 2 | 482 nM | 1 | 241 nM | 213 nM | – |
| CCc1cc(Cc2ccc(CC(=O)NCCO)cc2)nc(-c2cccc(Cl)c2)n1 | – | 885 nM | – | 128 nM | 0.8 nM | Activity (Mus musculus [8]): Active; remaining at 0.5 h, 1 µM [9]: 36%; PPB [10]: 99.6 to 99.8%; fraction unbound [11]: 0.002 to 0.004; fraction unbound [12]: 0.002 to 0.004; fraction unbound [13]: 0.002 to 0.004; IC50 (Cytochrome P450 3A4): 3100 nM; Imax [14]: 88%; Kinetic_solubility [15]: 29 µM |
